Entries after “also recorded” stand apart in the source; their conditions may differ.
Key:
[1] = target: T1, Crcen (Chlamydomonas reinhardtii centrin) (Chlamydomonas reinhardtii, UniProt P05434); assay: Isothermal titration calorimetry of Crcen-MLT interaction; format: binding; settings: ITC, pH 7.4, 25 °C
Method in brief: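 Unlabeled recombinant centrin was expressed in E. coli, purified, and quantified by ε280 = 1,490 M⁻¹ cm⁻¹. The acetylated, amidated test peptide was dialysed against 0.1 N HCl to remove TFA, then against buffer. 120 μM peptide was injected sequentially into 10 μM centrin in 50 mM Hepes, 150 mM NaCl, 4 mM CaCl₂, 4 mM MgCl₂, pH 7.4, 25 °C. Data were fitted to a one-site binding model.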

[2] = FT-IR / 2D IR correlation spectroscopy, thermal dependence; format: physicochemical; settings: ^13C-Crcen-MLT complex
[3] = target: T1, Crcen (Chlamydomonas reinhardtii centrin); assay: X-ray crystal structure of Crcen-MLT complex; format: binding; settings: PDB 3QRX, 2.30 Å, 4 Ca^2+ ions, Crcen-MLT 1:1.5 molar ratio
CaM (calmodulin) = settings: cited from earlier work
human centrin 2 (Hscen2) = settings: 30 °C, pH 6.5; compared to Crcen-MLT and CaM-MLT; ref [16]; cited from earlier work
human centrin 3 = settings: compared to Hscen2-MLT (Kd 62.5 nM); ref [16],[25]; cited from earlier work
calmodulin (CaM) = settings: literature statement; cited from earlier work
tumor = settings: ref [23],[24]; cited from earlier work
[4] = ref [12]; cited from earlier work
[5] = holo-Crcen; ref [11]; cited from earlier work
[6] = target: Chlamydomonas reinhardtii centrin (Chlamydomonas reinhardtii) (UniProt P05434); assay: ITC
Sequence of Chlamydomonas reinhardtii centrin (Chlamydomonas reinhardtii) (P05434 whole entry): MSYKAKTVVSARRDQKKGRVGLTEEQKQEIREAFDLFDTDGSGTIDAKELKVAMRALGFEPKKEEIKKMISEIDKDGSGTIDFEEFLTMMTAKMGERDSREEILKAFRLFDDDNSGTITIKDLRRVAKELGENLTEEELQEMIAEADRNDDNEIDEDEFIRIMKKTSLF

[7] = target: melittin (Apis mellifera) (UniProt P01501); settings: cited from earlier work
Sequence of melittin (Apis mellifera) (P01501 44-70): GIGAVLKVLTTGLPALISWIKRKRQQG

T1 sequence (P05434 2-169): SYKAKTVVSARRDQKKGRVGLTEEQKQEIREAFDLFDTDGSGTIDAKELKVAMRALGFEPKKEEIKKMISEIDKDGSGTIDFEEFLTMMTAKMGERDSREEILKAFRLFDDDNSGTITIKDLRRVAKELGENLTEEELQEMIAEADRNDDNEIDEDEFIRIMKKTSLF
Sequence of Melittin (Ac-…-NH2) (peptide) (P01501 44-69): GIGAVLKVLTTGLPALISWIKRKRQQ
Sequence of human centrin 2 (P41208 2-172): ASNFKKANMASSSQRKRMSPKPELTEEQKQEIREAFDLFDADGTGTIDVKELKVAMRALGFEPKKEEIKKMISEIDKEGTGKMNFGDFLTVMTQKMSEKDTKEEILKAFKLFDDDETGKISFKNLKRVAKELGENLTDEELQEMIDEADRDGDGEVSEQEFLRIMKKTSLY

Compound: CC[C@H](C)[C@H](NC(=O)CNC(C)=O)C(=O)NCC(=O)N[C@@H](C)C(=O)N[C@H](C(=O)N[C@@H](CC(C)C)C(=O)N[C@@H](CCCCN)C(=O)N[C@H](C(=O)N[C@@H](CC(C)C)C(=O)N[C@H](C(=O)N[C@H](C(=O)NCC(=O)N[C@@H](CC(C)C)C(=O)N1CCC[C@H]1C(=O)N[C@@H](C)C(=O)N[C@@H](CC(C)C)C(=O)N[C@H](C(=O)N[C@@H](CO)C(=O)N[C@@H](Cc1c[nH]c2ccccc12)C(=O)N[C@H](C(=O)N[C@@H](CCCCN)C(=O)N[C@@H](CCCNC(=N)N)C(=O)N[C@@H](CCCCN)C(=O)N[C@@H](CCCNC(=N)N)C(=O)N[C@@H](CCC(N)=O)C(=O)N[C@@H](CCC(N)=O)C(N)=O)[C@@H](C)CC)[C@@H](C)CC)[C@@H](C)O)[C@@H](C)O)C(C)C)C(C)C [MLT]
- thermodynamic driving force of complex formation [1]: driven by entropy; also recorded: driven entropically
- ΔG [1]: -11.1 kcal/mol
- ΔS [1]: 28.0 cal/mol∙K
- n (binding stoichiometry) ([1]; one-site binding model): 1.38 ± 0.01
- ΔHb ([1]; exothermic): -2.73 ± 0.07 kcal/mol
- conformational change of MLT in the complex [2]: increased helicity
- binding site in crystal structure [3]: interacts with the C-terminal domain of Crcen; also recorded: limits its interaction to the C-terminal domain of centrin
- thermodynamic driving force of complex formation, CaM (CaM (calmodulin); BtCaM, 25 °C, pH 7.0, ref [14]): driven by entropy
- dissociation constant (Kd), holo-CaM (CaM (calmodulin); holo-CaM-MLT, 1:1 molar ratio, ref [14],[15],[17]): low nanomolar range
- Kd (CaM (calmodulin); read-out: Kd, apo-CaM, ref [17],[18]): ~10000 nM
- enthalpy change, Hscen2-MLT (human centrin 2 (Hscen2)): much more favorable for binding
- affinity, human centrin 3-MLT, fold higher than Hscen2-MLT (human centrin 3): 2–3 fold
- inhibition of calmodulin (CaM) activity (calmodulin (CaM)): potent inhibitor
- cytotoxicity (tumor): cytotoxicity
- effect on tumor growth (tumor): inhibitory effect on tumor growth

Compound: Crcen: Chlamydomonas reinhardtii centrin (Swiss Protein Database accession number P05434), EF-hand calcium binding protein
- shift of amide I’ peak maximum with temperature, unlabeled Crcen [4]: 2.5 cm⁻¹
- Tm (transition temperature) [5]: 112.1 °C

Compound: Melittin (Ac-…-NH2) (peptide)
- Kd [6]: 7.41 nM
- dH [6]: -2.73 kcal/mol
- stoichiometry N [6]: 1.38

Compound: human centrin 2 (from UniProt P41208)
- Kd [7]: 62.5 nM
